Laboratory results reported in ChEMBL document CHEMBL1157184, “Hymenoic acid, a novel specific inhibitor of human DNA polymerase lambda from a fungus of Hymenochaetaceae sp” (Bioorg Med Chem, 2008).

Legend:
[1] = molecular target: DNA polymerase beta (Homo sapiens, UniProt P06746); assay: Inhibition of human DNA polymerase beta
[2] = Inhibition of human N terminal deleted DNA polymerase lambda Del-2 mutant
Summary of the method: (§1)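 Dose-response was run on 0.05 U of full-length (residues 1–575), del-1 (133–575) or del-2 (245–575) human pol λ. Compound in DMSO was preincubated 10 min at 0 °C, then the reaction ran 60 min at 37 °C with poly(dA)/oligo(dT)12-18 and dTTP. Activity relative to the no-compound control; means ± SEM of three independent experiments.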

[3] = molecular target: T1, DNA polymerase lambda (Homo sapiens, UniProt Q9UGP5); assay: Inhibition of human DNA polymerase lambda; summary of the method: as §1
T1 sequence (Q9UGP5 whole entry): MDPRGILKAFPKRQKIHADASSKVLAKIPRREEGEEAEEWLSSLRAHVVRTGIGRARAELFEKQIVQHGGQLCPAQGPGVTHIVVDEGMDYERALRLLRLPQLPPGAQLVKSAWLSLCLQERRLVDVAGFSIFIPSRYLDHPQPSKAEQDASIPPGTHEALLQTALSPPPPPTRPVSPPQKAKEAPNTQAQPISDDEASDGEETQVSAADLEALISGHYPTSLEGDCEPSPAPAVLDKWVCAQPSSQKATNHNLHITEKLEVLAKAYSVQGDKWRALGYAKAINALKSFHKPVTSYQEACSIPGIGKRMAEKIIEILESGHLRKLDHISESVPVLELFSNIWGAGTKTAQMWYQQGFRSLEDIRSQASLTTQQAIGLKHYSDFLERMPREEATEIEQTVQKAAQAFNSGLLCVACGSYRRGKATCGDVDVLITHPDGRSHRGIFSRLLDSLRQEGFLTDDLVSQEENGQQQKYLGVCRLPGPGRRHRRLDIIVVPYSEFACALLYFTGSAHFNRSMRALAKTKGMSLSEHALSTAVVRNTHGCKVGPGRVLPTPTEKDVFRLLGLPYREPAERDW

[4] = Inhibition of human N terminal deleted DNA polymerase lambda Del-1 mutant; summary of the method: as §1

IC50 [1]: > 200 µM
IC50 [2]: > 200 µM
IC50 [3]: 91.7 µM
IC50 [4]: > 200 µM
Compound: C/C(=C\CC[C@H](C)C(=O)O)[C@H]1CC[C@H](C(=O)O)CC1 [HYMENOIC ACID]
